Data: paper PMC3056322 (Journal of the American Chemical Society, 2010)
Non-standard residues stand in square brackets, D forms with d. Residues, ends and D or L forms follow the SMILES beside them. pS = N[C@@H](COP(=O)(O)O)C(=O)O

T1: trans-locked alkene isostere inhibitor (also: pSer-Pro amide replaced by (E)CH=C alkene isostere)
T1 chain: Ac-FF[pS]PR-NH2

T2: FFpSPR substrate phosphopeptide (SMILES CC(=O)N[C@@H](Cc1ccccc1)C(=O)N[C@@H](Cc1ccccc1)C(=O)N[C@@H](COP(=O)(O)O)C(=O)N1CCC[C@H]1C(=O)N[C@@H](CCCNC(=N)N)C(N)=O)
T2 chain: Ac-FF[pS]PR-NH2

T3: cis-locked alkene isostere inhibitor (also: pSer-Pro amide replaced by (Z)CH=C alkene isostere)
T3 chain: Ac-FF[pS]PR-NH2


Columns and labels:
[1] = molecular target: T4, Pin1-PPIase (truncated human Pin1 construct omitting the WW domain) (Homo sapiens, UniProt Q13526); assay: 15N–1H chemical shift perturbation ligand titration; assay type: binding
T4 sequence (Q13526 50-163 limits assumed): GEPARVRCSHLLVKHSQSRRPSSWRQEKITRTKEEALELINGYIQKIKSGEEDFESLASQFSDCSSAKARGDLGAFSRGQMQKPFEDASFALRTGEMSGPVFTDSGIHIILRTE
In short: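 Pin1-PPIase was titrated with the test compound, and the protein's amide 15N–1H chemical shift perturbations were followed. Kd was obtained by fitting the resulting binding isotherms.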

[2] = molecular target: T4, Pin1-PPIase (truncated human Pin1 construct omitting the WW domain); assay: Natural abundance 13C CPMG relaxation dispersion of ligand with Pin1-PPIase; assay type: binding
[3] = molecular target: T4, Pin1-PPIase (truncated human Pin1 construct omitting the WW domain); assay: 2-D 1H–1H EXSY of cis–trans isomerization with Pin1-PPIase; assay type: biochemical; details: 1H–1H EXSY of attached P4 Hδ protons
In short: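 2-D 1H–1H EXSY was run on an acetylated, amidated phospho-Ser-Pro pentapeptide substrate with Pin1-PPIase. Enzyme levels relative to ligand were raised up to 20%. Cis–trans exchange rate and cis population were taken from the EXSY data.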

[4] = molecular target: T1, trans-locked alkene isostere inhibitor; assay: NMR chemical shift titration
[5] = molecular target: T2, FFpSPR substrate phosphopeptide; assay: NMR chemical shift titration
[6] = molecular target: T3, cis-locked alkene isostere inhibitor; assay: NMR chemical shift titration
[7] = side-chain P4-Cδ, 1% Pin1-PPIase, two-state fit

| Kd [1] [µM] | kex ([2]; P4-Cα and F1-Cα, 1% Pin1-PPIase) [s⁻¹] | C-terminal R5-Cα dispersion ([2]; R5-Cα, 1% Pin1-PPIase) | kex [2, 7] [s⁻¹] | pminor [2, 7] [%] | 13C dispersion at lower temperature ([2]; with Pin1-PPIase, lower temperature) | pCIS ([3]; cis population) [%] | kex,CIS/TRANS ([3]; cis–trans isomerization) [s⁻¹] | Kd [4] [µM] | Kd [5] [µM] | Kd [6] [µM] | Molecule |
| --- | --- | --- | --- | --- | --- | --- | --- | --- | --- | --- | --- |
| 203 ± 46 | 200 to 800 | strong dispersion | 85 ± 9 | 17 ± 4 | decrease in FFpSPR dispersion | 12 ± 2 | 87 ± 4 | – | – | – | CC(=O)N[C@@H](Cc1ccccc1)C(=O)N[C@@H](Cc1ccccc1)C(=O)N[C@@H](COP(=O)(O)O)C(=O)N1CCC[C@H]1C(=O)N[C@@H](CCCNC(=N)N)C(N)=O [FFpSPR, Ac-Phe-Phe-pSer-Pro-Arg-NH2] (Ac-FF[pS]PR-NH2) |
| – | – | – | – | – | – | – | – | 78 | 203 | 7 | Pin1 PPIase domain (protein) PARVRCSHLLVKHSQSRRPSSWRQEKITRTKEEALELINGYIQKIKSGEEDFESLASQFSDCSSAKARGDLGAFSRGQMQKPFEDASFALRTGEMSGPVFTDSGIHIILRTE |
